Insulin prom act: TRM-6 insulin promoter activation. TRM-6 cells (human fetal islet line), insulin promoter eGFP reporter, imaging; plate-scaled: unstimulated 0, stimulated control 100. activation, % at 2 µM. 130,000 compounds, 0.81% hits. AID 1296;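 active = activation at 2 µM above a set limit, confirmed on inspection of the cell images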;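 also: share of cells whose green reporter signal exceeds an intensity cutoff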
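Test system: TRM-6 insulin promoter–eGFP reporter cells / Quantity: 1,000 cells per well / Reagent: tamoxifen inducer, 0.75 µM, in seeding medium / Compound dosing: 2 µM final, single concentration / Schedule: overnight tamoxifen, then two-day compound incubation at 37 °C / Measured by: automated fluorescence imaging of paraformaldehyde-fixed, Hoechst-counterstained cells, green channel / Read-out: percent activation from GFP-positive cell fraction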
* marks the source's active call; other numbers are inactive results. Only a selection was taken, and hits are over-represented in it overall.

SMILES | Insulin prom act
COc1ccc(C)cc1NC(=O)CSc1nnc(COc2ccc(Cl)cc2)n1Cc1ccco1 | 141.7*
CCOC(=O)N1CCN(C(=O)CSc2ccc(-c3ccccc3)nn2)CC1 | 2.9
Cn1c(Nn2cnnc2)nc2ccccc21 | 121.4*
Cc1ccc(C(C(=O)NCc2ccco2)N(C(=O)Cc2cccs2)c2cccnc2)cc1 (stereo unspecified) | 110.3
COc1ccc(Cc2n[nH]c(=S)o2)cc1 | 478.6*
CCOC(=O)c1c(-c2ccc(C)cc2)csc1NC(=O)C1CCCO1 (stereo unspecified) | -1.6
CC1(NC(=S)N(CCO)CCO)CCS(=O)(=O)C1 (stereo unspecified) | -3.7
O=C(C1CCN(C2CC(=O)N(c3cccc(Cl)c3)C2=O)CC1)N1CCCC1 (stereo unspecified) | 6.9
O=C(CSc1nc2ccccc2s1)NNC(=S)Nc1ccccc1 | -3.2
O=C(COc1ccc(/C=N/NS(=O)(=O)c2ccccc2)cc1)Nc1ccccc1 | 284.6*
O=C(c1cc(-c2ccccc2)on1)N1CCN(Cc2ccc3c(c2)OCO3)CC1 | -4.5
CCOc1ccc(N2C(=O)C3C(c4ccc(O)cc4)NC(CCSC)(C(=O)OC)C3C2=O)cc1 (stereo unspecified) | 0.0
CSc1ccc(/C=N/NC(=O)CNc2ccc3ccccc3c2)cc1 | 368.8*
NC(=O)CSc1nnc(COc2ccccc2)n1CCc1ccccc1 | -5.6
CCOc1ccc(S(=O)(=O)NCC(=O)N(C)Cc2cccnc2)cc1 | 78.6*
O=C(c1cc(COc2ccc(F)cc2F)on1)N1CCSCC1 | 0.0
O=C(CN1C(=O)S/C(=C/c2ccc(N3CCOCC3)cc2)C1=O)N1CCOCC1 | -6.5
Clc1ccc(-c2nc(N3CCCCC3)nc3ccccc23)cc1 | 4.8
O=C(O)C1=C(C(=O)Nc2cccc(C(F)(F)F)c2)CCCC1 | 7.1
O=C(CCC(=O)N1CCc2ccccc21)N1CCc2ccccc21 | 569.2*
CCOc1ccccc1NC1=C(Cl)C(=O)N(c2ccc(OC)cc2)C1=O | 3.1
CCN(CC)S(=O)(=O)c1ccc(C(=O)OCCN2C(=O)c3cccc4c(N5CCOCC5)ccc(c34)C2=O)cc1 | 0.0
N#C/C(=C\c1ccc(N2CCCCC2)o1)C(=O)Nc1cccc(Br)c1 | 185.7
O=C(c1ccccn1)N(CC1CCCO1)C1(C(=O)NC2CCCCC2)CCCCC1 (stereo unspecified) | 7.1
N#C/C(=C\c1cn(Cc2ccccc2F)c2ccccc12)C(=O)NCc1ccco1 | 6.7
SMILES | Insulin prom act
COc1cccc(C(C(=O)NC2CCCCC2)N(C(=O)c2ccccn2)c2cccnc2)c1 (stereo unspecified) | 627.3*
O=C(CSc1ccc(-c2cccc([N+](=O)[O-])c2)nn1)NCc1ccccc1 | 265.7*
Cc1ccc(N/C(C(Cl)=C(Cl)Cl)=C(/Cl)[N+](=O)[O-])c(C)c1 | -7.7
CN(C)CCCNc1ccc(S(N)(=O)=O)cc1[N+](=O)[O-] | -7.7
CCOC(=O)C1CCCN(CCC(=O)Nc2cccc(F)c2)C1 (stereo unspecified) | -9.4
COc1ccc(CN(C)c2nc(-c3cccnc3)nc3ccccc23)cc1OC | 7.1
N#CC1=C(N)C2=C(N3CCCCC3)CCCC2C1(C#N)C#N (stereo unspecified) | -5.6
CCOC(=O)C1CCCN(CCC(=O)Nc2ccc(C)cc2)C1 (stereo unspecified) | 527.6*
Cn1c(-c2cccc(Br)c2)n[nH]c1=O | 0.0
CC(c1n[nH]c(=S)n1-c1ccc(F)cc1)N1CCCCC1 (stereo unspecified) | 2.4
O=C(CCN1C(=O)C2C3C=CC(C3)C2C1=O)N1CCN(c2ccccc2Cl)CC1 (stereo unspecified) | -2.6
C=CC(=O)NC(C)(C)CCN1CCOCC1 | 7.1
COc1cccc(C(C(=O)NC2CCCC2)N(Cc2ccccc2OC)C(=O)c2ccco2)c1 (stereo unspecified) | 214.3
CC(=O)Oc1ccc(N2C(=O)C3C4C=CC(C5CC45)C3C2=O)cc1[N+](=O)[O-] (stereo unspecified) | -5.6
Cc1ccc(NC(=O)c2ccncc2)cc1[N+](=O)[O-] | 2.0
C=CCc1ccc(OCCCCN2CC(C)CC(C)C2)c(OC)c1 (stereo unspecified) | -7.7
O=C(CCc1ccccc1)NCCc1nc2ccccc2[nH]1 | 6.7
O=[N+]([O-])c1cc(C(F)(F)F)ccc1NCCNC(=S)Nc1ccc(Cl)cc1 | 6.7
N#Cc1c(N2CCN(C(=O)c3ccccc3)CC2)nc(-c2ccccc2)c2c1CCCC2 | 79.3*
Cn1c(SCC(=O)NCc2ccco2)nnc1-c1ccccc1 | 437.1*
CCCCN1C(=O)/C(=C/C=C2/CC(C)(C)CN2C)SC1=S | 270.4*
CCN1C(=O)N(CC)C2C1N(CO)C(=O)N2CO (stereo unspecified) | -8.3
CCOC(=O)/C(C#N)=C\c1cc(C)n(-c2ccccc2)c1C | 0.0
Cc1nn(C)cc1C(C(=O)NC1CCCCC1)N(C(=O)c1cnccn1)c1ccc(Oc2ccccc2)cc1 (stereo unspecified) | 0.0
O=C(/C=C/c1ccc(N2CCC(c3ccccc3)=N2)cc1)c1ccccc1 | 455.6*
SMILES | Insulin prom act
CCOc1cc(CN2CCN(C(=O)c3ccco3)CC2)ccc1OC | 9.4
O=C(CN1CCN(C/C=C/c2ccccc2)CC1)Nc1cc([N+](=O)[O-])ccc1Cl | 8.1
Cc1ccc(C(=O)OCC(=O)N(C)C2CCS(=O)(=O)C2)cc1[N+](=O)[O-] (stereo unspecified) | -7.1
CCCCN1C(=O)C2Cc3c([nH]c4ccccc34)CN2C1=S (stereo unspecified) | 186.5
CC1CC(C)CN(C(=O)c2cc3cc(Br)cc(Br)c3o2)C1 (stereo unspecified) | 8.3
COc1ccc(OC(C)C(=O)Nc2cccc(OC)c2)cc1 (stereo unspecified) | -7.9
CCOC(=O)CSc1nc2c(sc3ccc([N+](=O)[O-])cc32)c(=O)n1Cc1ccco1 | -9.1
Cc1ccc2cc(C(=O)O)c(C)nc2c1 | 2.8
S=C(NCc1ccco1)N1CCN(c2ccccn2)CC1 | -5.3
COC(=O)c1nn(-c2ccc(C)cc2)c2nnc(Cc3ccccc3)c(=O)n12 | -4.8
O=C(CSc1nnc(CCCOc2ccc(Cl)cc2Cl)o1)Nc1ccc(C(=O)O)cc1 | 3.8
COc1ccc(/C=N/OCC(=O)N(Cc2ccc(OC)cc2)c2ccccc2C(=O)O)cc1 | -6.7
O=C(CSc1ccc(-c2ccco2)nn1)Nc1ccccc1 | -75.0
O=[N+]([O-])c1ccc(-n2cccc2/C=N/Nc2nc(N3CCCCC3)nc(N3CCCCC3)n2)cc1 | 0.0
CC(C)CC(=O)n1sc(NC(=O)c2ccccc2)nc1=O | 7.4
COc1ccc(C(=O)Nc2c(C)csc2C(=O)O)cc1 | 4.8
COc1ccccc1NC(=O)c1cc(Cl)ccc1NC(=O)c1ccco1 | -86.4
CCCNC(=O)CC1Sc2ccccc2NC1=O (stereo unspecified) | 111.1
COc1ccc(NC(=O)CN(c2cccc(C(F)(F)F)c2)S(C)(=O)=O)cc1OC | 7.0
CN1CC2([N+](=O)[O-])CC=C(OCCO)C([N+](=O)[O-])(C1)C2 (stereo unspecified) | -7.7
COc1ccc(-c2nc(C)sc2C)cc1 | 418.8*
CN(C)S(=O)(=O)c1ccc(C(=O)Nc2ccccc2F)cc1 | 7.1
COc1ccc2c(c1)c(=O)c(C(=O)c1ccccc1)cn2Cc1ccc(C)cc1 | -7.3
O=C(NCCC1=CCCCC1)C1CCN(S(=O)(=O)N2CCCC2)CC1 | -7.1
O=C(CCS(=O)(=O)Cc1ccccc1)Nc1nc2c(s1)CCCC2 | 9.7
C=C(C)CNC(=S)NNC(=O)c1ccc(Br)cc1 | 2.9
O=C(CSc1nnc(-c2ccc(O)cc2)n1Cc1ccco1)c1ccccc1 | 77.4*
CN1CCN(C(=O)C(C(=O)c2ccc(F)cc2)n2ccccc2=O)CC1 (stereo unspecified) | -5.7
